ChEMBL document CHEMBL1629587, “Discovery of a small-molecule inhibitor of {beta}-1,6-glucan synthesis” (2009)
Converted amounts (≈) assume the structure as drawn. The source made the active and inactive calls. The calls are words filed in the database; no cut-off is given here. Starred links: 1 amine or outer side, 2 acyl side, 3 side chain; linkers in the order of their positions; H or OH if unused. Positions of bridges follow the written chain, without caps; N, C: chain ends. Non-standard residues stand in square brackets, D forms with d. Residues, ends and D or L forms follow the SMILES beside them. *: point of attachment. Orn(4R-OH,5R-OH) = O=C([C@H](C[C@@H](O)[C@@H](O)N[*:3])N[*:1])[*:2]; hTyr(3S-OH,4S-OH) = N[C@H](C(=O)O)[C@H](O)[C@@H](O)c1ccc(O)cc1; Pro(3S-OH,4S-Me) = C[C@H]1CN[C@H](C(=O)O)[C@H]1O; Palmitoyl = CCCCCCCCCCCCCCCC(=O)*; Hyp = O=C(O)[C@@H]1C[C@@H](O)CN1

How the values were obtained:
[1] = test system: Saccharomyces cerevisiae; experiment: […] activity against Saccharomyces cerevisiae AY-10 after 24 hrs by microdilution method; type: functional; details: AY-10, 24 h
[2] = test system: Saccharomyces cerevisiae; experiment: Fungicidal activity against Saccharomyces cerevisiae AY-10-R15 mutant after 24 hrs by microdilution method; type: functional; details: AY-10-R15, 24 h
[3] = test system: Saccharomyces cerevisiae; experiment: […] activity against Saccharomyces cerevisiae AY-10 transformed with pRS416-31 carrying KRE6 gene after 24 hrs by microdilution method; type: functional; details: AY-10, 24 h
[4] = test system: Saccharomyces cerevisiae; experiment: […] activity against Saccharomyces cerevisiae AY-10 transformed with pRS416-13 carrying ADP1 gene after 24 hrs by microdilution method; type: functional; details: AY-10, 24 h
[5] = test system: Saccharomyces cerevisiae; experiment: Fungicidal activity against Saccharomyces cerevisiae AY-10-R4 mutant after 24 hrs by microdilution method; type: functional; details: AY-10-R4, 24 h
[6] = test system: Saccharomyces cerevisiae; experiment: Fungicidal activity against Saccharomyces cerevisiae AY-10-R16 mutant after 24 hrs by microdilution method; type: functional; details: AY-10-R16, 24 h
[7] = test system: Saccharomyces cerevisiae; experiment: […] activity against Saccharomyces cerevisiae AY-10 transformed with empty vector pRS416 after 24 hrs by microdilution method; type: functional; details: AY-10, 24 h
[8] = test system: Saccharomyces cerevisiae; experiment: Fungicidal activity against Saccharomyces cerevisiae AY-10-R11 mutant after 24 hrs by microdilution method; type: functional; details: AY-10-R11, 24 h
[9] = test system: Candida tropicalis; experiment: Antifungal activity against Candida tropicalis ATCC 200956 after 24 hrs by microdilution method; type: functional; details: ATCC 200956, 24 h
Procedure, shortened: (§1)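 CLSI broth microdilution run at 30°C instead of standard temperature; starting inoculum 1 × 10^3 to 3 × 10^3 cells/ml; DMSO under 1% final. Endpoints: MIC-0 = lowest concentration giving an optically clear well; MIC-2 = 50% drop versus drug-free control in absorbance at 570 nm with alamar blue redox indicator, used because treated cells clump.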

[10] = test system: Aspergillus fumigatus; experiment: Antifungal activity against Aspergillus fumigatus ATCC 36607 after 24 hrs by microdilution method; type: functional; details: ATCC 36607, 24 h; procedure, shortened: as §1
[11] = test system: Candida albicans; experiment: Antifungal activity against Candida albicans ATCC MYA-573 after 24 hrs by microdilution method; type: functional; details: ATCC MYA-573, 24 h; procedure, shortened: as §1
[12] = test system: Pichia kudriavzevii; experiment: Antifungal activity against Candida krusei TIMM0269 after 24 hrs by microdilution method; type: functional; details: TIMM0269, 24 h; procedure, shortened: as §1
[13] = test system: Kluyveromyces marxianus; experiment: Antifungal activity against Candida kefyr ATCC 46764 after 24 hrs by microdilution method; type: functional; details: ATCC 46764, 24 h; procedure, shortened: as §1
[14] = test system: Clavispora lusitaniae; experiment: Antifungal activity against Candida lusitaniae ATCC 200951 after 24 hrs by microdilution method; type: functional; details: ATCC 200951, 24 h; procedure, shortened: as §1
[15] = test system: Aspergillus flavus; experiment: Antifungal activity against Aspergillus flavus ATCC 64025 after 24 hrs by microdilution method; type: functional; details: ATCC 64025, 24 h; procedure, shortened: as §1
[16] = test system: Candida albicans; experiment: Antifungal activity against Candida albicans ATCC 24433 after 24 hrs by microdilution method; type: functional; details: ATCC 24433, 24 h; procedure, shortened: as §1
[17] = test system: Nakaseomyces glabratus; experiment: Antifungal activity against Candida glabrata IFO0622 after 24 hrs by microdilution method; type: functional; details: IFO0622, 24 h; procedure, shortened: as §1
[18] = test system: Candida parapsilosis; experiment: Antifungal activity against Candida parapsilosis IFO1396 after 24 hrs by microdilution method; type: functional; details: Lodderomyces parapsilosis, IFO1396, 24 h; procedure, shortened: as §1
[19] = test system: Saccharomyces cerevisiae; experiment: Antifungal activity against Saccharomyces cerevisiae YPH500 after 24 hrs by microdilution method; type: functional; details: YPH500, 24 h
Procedure, shortened: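 CLSI broth microdilution, incubated at 30°C, starting inoculum 1 × 10^3 to 3 × 10^3 cells/ml; drugs from DMSO, final DMSO below 1%. MIC-0 is the lowest concentration giving an optically clear well. MIC-2 is read with alamar blue as a 50% drop in A570 versus the drug-free control; both endpoints were recorded.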

[20] = test system: Trichosporon asahii; experiment: Antifungal activity against Trichosporon asahii ATCC 90039 after 24 hrs by microdilution method; type: functional; details: ATCC 90039, 24 h; procedure, shortened: as §1
[21] = test system: Cryptococcus neoformans; experiment: Antifungal activity against Cryptococcus neoformans ATCC 90112 after 24 hrs by microdilution method; type: functional; details: ATCC 90112, 24 h; procedure, shortened: as §1
[22] = test system: Aspergillus terreus; experiment: Antifungal activity against Aspergillus terreus ATCC 28301 after 24 hrs by microdilution method; type: functional; details: ATCC 28301, 24 h; procedure, shortened: as §1
[23] = test system: Candida tropicalis; experiment: Antifungal activity against Candida tropicalis TIMM0313 after 24 hrs by microdilution method; type: functional; details: TIMM0313, 24 h; procedure, shortened: as §1
[24] = test system: Nakaseomyces glabratus; experiment: Antifungal activity against Candida glabrata ATCC 200918 after 24 hrs by microdilution method; type: functional; details: ATCC 200918, 24 h; procedure, shortened: as §1
[25] = test system: Saccharomyces cerevisiae; experiment: Inhibition of beta-1,6-Glucan synthesis in Saccharomyces cerevisiae AY-10 assessed as reduction in [14C]glucose incorporation at 0.078 ug/ml after 3 hrs; type: functional, organism-based; details: at 0.078 µg/mL
Procedure, shortened: (§2)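 Exponentially growing cells in RPMI 1640 (absorbance ~0.6 at 595 nm) incubated at 30°C with drug plus [14C]glucose at 2 μCi/ml. Cells extracted twice with 3% NaOH at 80°C, then the insoluble material digested overnight at 30°C with Zymolyase 100T (1 mg/ml, pH 7.5). The soluble fraction was dialysed to remove β-1,3-glucan oligosaccharides, and the retained β-1,6-glucan was counted by scintillation. Read-out is percent change in incorporated radioactivity versus the drug-free control.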

[26] = test system: Nakaseomyces glabratus; experiment: Inhibition of beta-1,6-Glucan synthesis in Candida glabrata IFO0622 assessed as reduction in [14C]glucose incorporation at 0.025 to 4 ug/ml after 3 hrs; type: functional, organism-based; procedure, shortened: as §2
[27] = test system: Saccharomyces cerevisiae; experiment: Inhibition of beta-1,3-Glucan synthesis in Saccharomyces cerevisiae AY-10 assessed as reduction in [14C]glucose incorporation at 0.039 to 0.625 ug/ml after 3 hrs; type: functional, organism-based
Procedure, shortened: (§3)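 Exponential cells in RPMI 1640 at A595 about 0.6, pulse-labelled with [14C]glucose 2 μCi/ml plus drug at 30°C, sampled at 1 and 3 h. Cell wall fractionated: mannan from 3% NaOH extracts at 80°C by Fehling's reaction; residue digested with Zymolyase 100T (1 mg/ml), insoluble part = chitin; β-1,3-glucan = total glucan minus dialysed β-1,6-glucan. Scintillation counting; % change versus untreated.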

[28] = test system: Saccharomyces cerevisiae; experiment: Inhibition of beta-1,6-Glucan synthesis in Saccharomyces cerevisiae AY-10 assessed as reduction in [14C]glucose incorporation at 0.078 to 1.25 ug/ml after 1 hr; type: functional, organism-based; details: at 0.078 to 1.25 µg/mL; procedure, shortened: as §2
[29] = test system: Saccharomyces cerevisiae; experiment: Inhibition of beta-1,3-Glucan synthesis in Saccharomyces cerevisiae AY-10 assessed as reduction in [14C]glucose incorporation at 0.039 to 0.625 ug/ml after 1 hr; type: functional, organism-based; procedure, shortened: as §3
[30] = test system: Saccharomyces cerevisiae; experiment: Inhibition of beta-1,6-Glucan synthesis in Saccharomyces cerevisiae AY-10 assessed as reduction in [14C]glucose incorporation at 0.078 ug/ml after 1 hr; type: functional, organism-based; details: at 0.078 µg/mL; procedure, shortened: as §2
[31] = test system: Saccharomyces cerevisiae; experiment: Inhibition of beta-1,6-Glucan synthesis in Saccharomyces cerevisiae AY-10 assessed as reduction in [14C]glucose incorporation at 0.039 to 0.625 ug/ml after 3 hrs; type: functional, organism-based; details: at 0.039 to 0.625 µg/mL; procedure, shortened: as §2
[32] = test system: Saccharomyces cerevisiae; experiment: Inhibition of beta-1,6-Glucan synthesis in Saccharomyces cerevisiae AY-10 assessed as reduction in [14C]glucose incorporation at 0.078 to 1.25 ug/ml after 3 hrs; type: functional, organism-based; details: at 0.078 to 1.25 µg/mL; procedure, shortened: as §2
[33] = test system: Saccharomyces cerevisiae; experiment: Inhibition of beta-1,6-Glucan synthesis assessed as reduction in [14C]glucose incorporation at 0.025 to 4 ug/ml after 1 hr; details: AY-10
[34] = test system: Saccharomyces cerevisiae; experiment: Inhibition of beta-1,6-Glucan synthesis in Saccharomyces cerevisiae AY-10 assessed as reduction in [14C]glucose incorporation at 0.039 to 0.625 ug/ml after 1 hr; type: functional, organism-based; details: at 0.039 to 0.625 µg/mL; procedure, shortened: as §2

## Nc1nc(=O)[nH]cc1F [FLUCYTOSINE]
[1]
  MIC: 2 µg/mL (≈ 15.5 µM)
[2]
  MIC: 4 µg/mL (≈ 31 µM)
[3]
  MIC: 2 µg/mL (≈ 15.5 µM)
[4]
  MIC: 4 µg/mL (≈ 31 µM)
[5]
  MIC: 2 µg/mL (≈ 15.5 µM)
[6]
  MIC: 2 µg/mL (≈ 15.5 µM)
[7]
  MIC: 2 µg/mL (≈ 15.5 µM)
[8]
  MIC: 4 µg/mL (≈ 31 µM)

## C[C@@H]1[C@H](O)[C@@H](C)/C=C/C=C/C=C/C=C/C=C/C=C/C=C/[C@H](O[C@@H]2O[C@H](C)[C@@H](O)[C@H](N)[C@@H]2O)C[C@@H]2O[C@](O)(C[C@@H](O)C[C@@H](O)[C@H](O)CC[C@@H](O)C[C@@H](O)CC(=O)O[C@H]1C)C[C@H](O)[C@H]2C(=O)O [AMPHOTERICIN B]
[1]
  MIC: 0.25 µg/mL (≈ 0.271 µM)
[2]
  MIC: 0.25 µg/mL (≈ 0.271 µM)
[3]
  MIC: 0.25 µg/mL (≈ 0.271 µM)
[4]
  MIC: 0.125 µg/mL (≈ 0.135 µM)
[5]
  MIC: 0.0625 µg/mL (≈ 0.0676 µM)
[6]
  MIC: 0.25 µg/mL (≈ 0.271 µM)
[7]
  MIC: 0.25 µg/mL (≈ 0.271 µM)
[8]
  MIC: 0.125 µg/mL (≈ 0.135 µM)

## OC(Cn1cncn1)(Cn1cncn1)c1ccc(F)cc1F [FLUCONAZOLE]
[9]
  MIC50: 16 µg/mL (≈ 52.2 µM)
[10]
  MIC50: > 64 µg/mL
[11]
  MIC50: > 64 µg/mL
[12]
  MIC50: > 64 µg/mL
[13]
  MIC50: 0.25 µg/mL (≈ 0.816 µM)
[14]
  MIC50: 0.063 µg/mL (≈ 0.206 µM)
[15]
  MIC50: > 64 µg/mL
[16]
  MIC50: 0.25 µg/mL (≈ 0.816 µM)
[17]
  MIC50: 2 µg/mL (≈ 6.53 µM)
[18]
  MIC50: 1 µg/mL (≈ 3.27 µM)
[19]
  MIC50: 4 µg/mL (≈ 13.1 µM)
[20]
  MIC50: 4 µg/mL (≈ 13.1 µM)
[21]
  MIC50: 2 µg/mL (≈ 6.53 µM)
[22]
  MIC50: > 64 µg/mL
[23]
  MIC50: 0.25 µg/mL (≈ 0.816 µM)
[24]
  MIC50: 16 µg/mL (≈ 52.2 µM)

## CCCCCCCCCCCCCCCC(=O)N[C@H]1C[C@@H](O)[C@@H](O)NC(=O)[C@@H]2[C@@H](O)[C@@H](C)CN2C(=O)[C@H]([C@@H](C)O)NC(=O)[C@H]([C@H](O)[C@@H](O)c2ccc(O)cc2)NC(=O)[C@@H]2C[C@@H](O)CN2C(=O)[C@H]([C@@H](C)O)NC1=O [ACULEACIN A] (Palmitoyl-[Orn(4R-OH,5R-OH)]T[Hyp][hTyr(3S-OH,4S-OH)]T[Pro(3S-OH,4S-Me)]; lactam 1-C)
[25]
  inhibition: Active
[26]
  Activity: Active
[27]
  inhibition: Active
[1]
  MIC: 0.5 µg/mL (≈ 0.483 µM)
[2]
  MIC: 0.5 µg/mL (≈ 0.483 µM)
[28]
  inhibition: Active
[3]
  MIC: 0.5 µg/mL (≈ 0.483 µM)
[4]
  MIC: 0.25 µg/mL (≈ 0.241 µM)
[5]
  MIC: 0.125 µg/mL (≈ 0.121 µM)
[29]
  inhibition: Active
[6]
  MIC: 0.25 µg/mL (≈ 0.241 µM)
[30]
  inhibition: Active
[31]
  inhibition: inactive
[32]
  inhibition: Active
[33]
  Activity: Active
[34]
  inhibition: inactive
[7]
  MIC: 0.5 µg/mL (≈ 0.483 µM)
[8]
  MIC: 0.25 µg/mL (≈ 0.241 µM)
